Results from ChEMBL document CHEMBL3046321, “Preparation of achiral and chiral (E)-enaminopyran-2,4-diones and their phytotoxic activity” (2009).

These molecules were tested on Cucumis sativus (assay: Phytotoxic activity against Cucumis sativus (cucumber)seeds assessed as inhibition of radicle growth at 10^-3 mol/l at 25 degC after 72 hr by filter-paper based radicle elongation assay).
Format: functional
How it was run: (§1)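 Test compounds suspended and sonicated 5 min. Aliquots of 4 mL wetted two sheets of filter paper in glass Petri dishes, with 20 seeds per dish. Tested at 10⁻⁴ and 10⁻³ mol L⁻¹. Incubated 72 h at 25 °C under fluorescent light. Radicle length measured and germination recorded (radicle ≥1 mm). Completely randomized design, five replications. Results as % radicle growth inhibition vs untreated controls; Tukey's test, P 0.05.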
In the case of `COC(=O)[C@H](Cc1ccccc1)N/C(C)=C1\C(=O)C=C(C)OC1=O`, the inhibition at 1000 µM is reported as 63.1%. `CC1=CC(=O)/C(=C(/C)NNc2ccc([N+](=O)[O-])cc2[N+](=O)[O-])C(=O)O1` showed an inhibition at 1000 µM of 77.6%. Work on `CCCCN/C(C)=C1\C(=O)C=C(C)OC1=O` yielded an inhibition at 1000 µM of 44%. In the case of `CC1=CC(=O)/C(=C(/C)NNc2ccccc2)C(=O)O1`, the inhibition at 1000 µM is reported as 19.2%. Molecule `COc1ccc(N/C(C)=C2\C(=O)C=C(C)OC2=O)cc1` has an inhibition at 1000 µM of 33.4%. `CC1=CC(=O)/C(=C(/C)Nc2ccccc2Cl)C(=O)O1` was tested, and the inhibition at 1000 µM was 88.3%. Work on `CC1=CC(=O)/C(=C(/C)Nc2ccccc2O)C(=O)O1` yielded an inhibition at 1000 µM of 69.3%. `CC1=CC(=O)/C(=C(/C)Nc2ccccc2)C(=O)O1` showed an inhibition at 1000 µM of 81.1%. Work on `CCCN/C(C)=C1\C(=O)C=C(C)OC1=O` yielded an inhibition at 1000 µM of 46.2%.

The molecules below were run on Cucumis sativus (assay: Phytotoxic activity against Cucumis sativus (cucumber)seeds assessed as inhibition of radicle growth at 10^-4 mol/l at 25 degC after 72 hr by filter-paper based radicle elongation assay).
Format: functional
How it was run: as §1
With `COC(=O)[C@H](Cc1ccccc1)N/C(C)=C1\C(=O)C=C(C)OC1=O` the inhibition at 100 µM was 2.1%. In the case of `CC1=CC(=O)/C(=C(/C)NNc2ccc([N+](=O)[O-])cc2[N+](=O)[O-])C(=O)O1`, the inhibition at 100 µM is reported as 23.4%. `CCCCN/C(C)=C1\C(=O)C=C(C)OC1=O` showed an inhibition at 100 µM of -10.4%. Molecule `CC1=CC(=O)/C(=C(/C)NNc2ccccc2)C(=O)O1` has an inhibition at 100 µM of 29.5%. Work on `COc1ccc(N/C(C)=C2\C(=O)C=C(C)OC2=O)cc1` yielded an inhibition at 100 µM of 1.4%. Molecule `CC1=CC(=O)/C(=C(/C)Nc2ccccc2Cl)C(=O)O1` has an inhibition at 100 µM of 54.5%. In the case of `CC1=CC(=O)/C(=C(/C)Nc2ccccc2O)C(=O)O1`, the inhibition at 100 µM is reported as 7.8%. For `CC1=CC(=O)/C(=C(/C)Nc2ccccc2)C(=O)O1`, the inhibition at 100 µM was -10.4%. For `CCCN/C(C)=C1\C(=O)C=C(C)OC1=O`, the inhibition at 100 µM was -15.7%.

Each molecule was assayed on Sorghum bicolor (assay: Phytotoxic activity against Sorghum bicolor seeds assessed as inhibition of radicle growth at 10^-3 mol/l at 25 degC after 72 hr by filter-paper based radicle elongation assay).
Format: functional
How it was run: as §1
Molecule `COC(=O)[C@H](Cc1ccccc1)N/C(C)=C1\C(=O)C=C(C)OC1=O` has an inhibition at 1000 µM of 24.4%. `CC1=CC(=O)/C(=C(/C)NNc2ccc([N+](=O)[O-])cc2[N+](=O)[O-])C(=O)O1` gave an inhibition at 1000 µM of 75.8%. `CCCCN/C(C)=C1\C(=O)C=C(C)OC1=O` was tested, and the inhibition at 1000 µM was 79.7%. Molecule `CC1=CC(=O)/C(=C(/C)NNc2ccccc2)C(=O)O1` has an inhibition at 1000 µM of 27.2%. For `COc1ccc(N/C(C)=C2\C(=O)C=C(C)OC2=O)cc1`, the inhibition at 1000 µM was 48.2%. In the case of `CC1=CC(=O)/C(=C(/C)Nc2ccccc2Cl)C(=O)O1`, the inhibition at 1000 µM is reported as 85.2%. With `CC1=CC(=O)/C(=C(/C)Nc2ccccc2O)C(=O)O1` the inhibition at 1000 µM was 73.7%. For `CC1=CC(=O)/C(=C(/C)Nc2ccccc2)C(=O)O1`, the inhibition at 1000 µM was 62%. Molecule `CCCN/C(C)=C1\C(=O)C=C(C)OC1=O` has an inhibition at 1000 µM of 75.4%.

These molecules were tested on Sorghum bicolor (assay: Phytotoxic activity against Sorghum bicolor seeds assessed as inhibition of radicle growth at 10^-4 mol/l at 25 degC after 72 hr by filter-paper based radicle elongation assay).
Format: functional
How it was run: as §1
Work on `COC(=O)[C@H](Cc1ccccc1)N/C(C)=C1\C(=O)C=C(C)OC1=O` yielded an inhibition at 100 µM of -10.8%. `CC1=CC(=O)/C(=C(/C)NNc2ccc([N+](=O)[O-])cc2[N+](=O)[O-])C(=O)O1` was tested, and the inhibition at 100 µM was 8.3%. Molecule `CCCCN/C(C)=C1\C(=O)C=C(C)OC1=O` has an inhibition at 100 µM of 48.3%. `CC1=CC(=O)/C(=C(/C)NNc2ccccc2)C(=O)O1` was tested, and the inhibition at 100 µM was -26.5%. `COc1ccc(N/C(C)=C2\C(=O)C=C(C)OC2=O)cc1` showed an inhibition at 100 µM of 28.4%. `CC1=CC(=O)/C(=C(/C)Nc2ccccc2Cl)C(=O)O1` showed an inhibition at 100 µM of 32.9%. Molecule `CC1=CC(=O)/C(=C(/C)Nc2ccccc2O)C(=O)O1` has an inhibition at 100 µM of 39.9%. `CC1=CC(=O)/C(=C(/C)Nc2ccccc2)C(=O)O1` gave an inhibition at 100 µM of 7.2%. `CCCN/C(C)=C1\C(=O)C=C(C)OC1=O` was tested, and the inhibition at 100 µM was 19.9%.
